The values that follow come from ChEMBL document CHEMBL2062526, “Tandem synthesis and in vitro antiplasmodial evaluation of new naphtho[2,1-d]thiazole derivatives” (Eur J Med Chem, 2012).

A short description of data set [1]: Cytotoxicity against human HepG2 cells after 72 hrs by MTT assay. Format: cell-based. Put shortly:
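HepG2 cells seeded at 5×10^3/well in RPMI with 10% FBS, L-glutamine, penicillin/streptomycin, 37 °C under 6% CO₂/14% O₂/80% N₂. Compounds added after 24 h, 72 h exposure, duplicate wells. MTT (5 mg/mL stock) for 2 h, formazan dissolved in DMSO, A570 with 630 nm reference. Viability relative to untreated cells. CC50 from non-linear regression, mean of three independent experiments.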

A further data set concerns Plasmodium falciparum. Kind of data set: Antiplasmodial activity against multidrug-resistant Plasmodium falciparum K1 ring stage after 72 hrs by […] Green fluorescence-based assay. It is filed as functional, organism-based. As to conditions: K1, 72 h.
Data set [2] can be described thus: Selectivity index, ratio of CC50 for human HepG2 cells to IC50 for multidrug-resistant Plasmodium falciparum K1 ring stage. It is filed as functional. The method in brief: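 SI = CC50 (HepG2)/IC50 (K1). HepG2 MTT: 5×10^3 cells/well, 24 h preculture, compound 72 h, 37 °C; MTT 2 h, formazan in DMSO, A570 (ref 630 nm); duplicates, CC50 by non-linear regression, mean of three experiments. K1 IC50 by 72 h SYBR Green assay on sorbitol-synchronized rings.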

Bounds are passed on as bounds.

For `Cc1nc2c(S(=O)(=O)c3ccc(Cl)cc3)c(N)c3cc(F)ccc3c2s1`, in data set [1], the CC50 at 72 h came to 0.5 µM.
With `Cc1nc2c(S(=O)(=O)c3ccccc3)cc3ccccc3c2s1`, the IC50 with Plasmodium falciparum is > 25 µM. For the same molecule, the midpoint of cytotoxicity in data set [1], the CC50 at 72 h, lay at 11.3 µM. For the same molecule, in data set [2], the “Ratio CC50/IC50” value was <0.5.
The molecule `Cc1nc2c(S(=O)(=O)c3ccc(Cl)cc3)cc3cc(F)ccc3c2s1` returned a CC50 at 72 h in data set [1] of 3.4 µM.
Consider `COc1cc2cc(S(=O)(=O)c3ccc(C)cc3)c3nc(C)sc3c2cc1OC`, for which the IC50 in the data set with Plasmodium falciparum is > 25 µM. Further, the 50% cytotoxic concentration (CC50) at 72 h in data set [1] was > 125 µM.
`Cc1ccc(S(=O)(=O)c2cc3cc(F)ccc3c3sc(C)nc23)cc1` came in with a CC50 at 72 h in data set [1] of 3.1 µM.
On the same count and under the same terms, for `Cc1ccc(S(=O)(=O)c2c(N)c3cc(F)ccc3c3sc(C)nc23)cc1` the value was 0.2 µM; for `Cc1nc2c(S(=O)(=O)c3ccc(Cl)cc3)c(N)c3ccccc3c2s1`, 1 µM.
Turning to `Cc1nc2c(S(=O)(=O)c3ccccc3)c(N)c3cc(F)ccc3c2s1`, the IC50 in the data set with Plasmodium falciparum is > 25 µM. Further, in data set [1], the CC50 at 72 h was > 500 µM.
In data set [1], `Cc1ccc(S(=O)(=O)c2c(N)c3ccccc3c3sc(C)nc23)cc1` displayed a 50% cytotoxic concentration (CC50) at 72 h of 0.2 µM.
Consider `Cc1ccc(S(=O)(=O)c2cc3ccc(C)cc3c3sc(C)nc23)cc1`, for which, in the data set with Plasmodium falciparum, the IC50 was > 25 µM. Moreover, the CC50 at 72 h in data set [1] is > 250 µM.
As for `Cc1ccc2cc(S(=O)(=O)c3ccccc3)c3nc(C)sc3c2c1`, the IC50 with Plasmodium falciparum stood at 4.8 µM. In addition, the CC50 at 72 h in data set [1] was > 125 µM. Also, the “Ratio CC50/IC50” value in data set [2] is >26.
Regarding `Cc1nc2c(S(=O)(=O)c3ccccc3)c(N)c3ccccc3c2s1`, the IC50 in the data set on Plasmodium falciparum is > 25 µM. In data set [1], the cytotoxic concentration (CC50) at 72 h was > 500 µM.
The matching figures for `COc1cc2cc(S(=O)(=O)c3ccc(Cl)cc3)c3nc(C)sc3c2cc1OC`: > 25 µM and > 31.2 µM.
`COc1cc2cc(S(=O)(=O)c3ccccc3)c3nc(C)sc3c2cc1OC` came in with an IC50 with Plasmodium falciparum of 2.7 µM. Also, in data set [1], the CC50 at 72 h was > 125 µM. The “Ratio CC50/IC50” value in data set [2] is >45.
With `Cc1nc2c(S(=O)(=O)c3ccc(Cl)cc3)cc3ccccc3c2s1`, in data set [1], it took 6 µM to reach half-maximal cytotoxicity (CC50 at 72 h).
Turning to `C[C@H]1c2cccc(O)c2C(=O)C2=C(O)[C@]3(O)C(=O)C(C(N)=O)=C(O)[C@@H](N(C)C)[C@@H]3[C@@H](O)[C@@H]21.O` [DOXYCYCLINE], the “Ratio CC50/IC50” value in data set [2] stood at 4.
Molecule `Cc1ccc(S(=O)(=O)c2cc3ccccc3c3sc(C)nc23)cc1` yielded a half-maximal cytotoxic concentration (CC50) at 72 h in data set [1] of 2.2 µM.
For `Cc1nc2c(S(=O)(=O)c3ccccc3)cc3cc(F)ccc3c2s1`, in the data set on Plasmodium falciparum, the IC50 was > 25 µM. This molecule also displayed a CC50 at 72 h in data set [1] of 26 µM. The “Ratio CC50/IC50” value in data set [2] is recorded as <1.
